{"source": "ChEMBL document CHEMBL3124880", "about": "“4-(3-Chloro-5-(trifluoromethyl)pyridin-2-yl)-N-(4-methoxypyridin-2-yl)piperazine-1-carbothioamide (ML267), a potent inhibitor of bacterial phosphopantetheinyl transferase that attenuates secondary metabolism and thwarts bacterial growth” (J Med Chem, 2014)", "key": {"[1]": {"test": "Inhibition of Bacillus subtilis Sfp-PPTase using rhodamine-CoA/BHQ-2-YbbR as substrate preincubated for 15 mins followed by substrate addition by HTS assay"}, "Bacillus subtilis [2]": {"tested_on": "Bacillus subtilis", "test": "Antibacterial activity against Bacillus subtilis OKB105 assessed as effect on doubling time in log phase at 0.53 to 1.1 ug/mL after 28 hrs", "type": "functional, organism-based", "in_short": "(§1)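 B. subtilis OKB105 cultured with compound at 0.53 or 1.1 µg/mL against a vehicle control. Culture density and surfactin titer sampled periodically over 28 h.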"}, "Staphylococcus aureus [3]": {"tested_on": "Staphylococcus aureus", "test": "Antibacterial activity against Staphylococcus aureus BK2395 assessed as growth inhibition in presence of calf serum", "type": "functional"}, "Pseudomonas aeruginosa": {"tested_on": "Pseudomonas aeruginosa", "test": "Antibacterial activity against Pseudomonas aeruginosa ATCC 9028 assessed as growth inhibition at 0.8 to 100 ug/mL after 16 to 20 hrs by resazurin dye-based assay", "type": "functional, organism-based", "in_short": "(§2)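 Broth microdilution. Test article from 1 μL DMSO in 50 μL cation-adjusted Mueller Hinton II (bacteria) or RPMI 1640 (fungi), plus ~1×10^3 cfu inoculum in the same medium. Incubated 16–20 h at 30–37 °C (48 h for fungi). MIC scored visually as the first well without growth; resazurin added for imaging.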"}, "[4]": {"test": "Chemical stability of the compound in HEPES buffer at room temperature measured over 48 hrs by LC/MS analysis", "type": "physicochemical", "in_short": "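Compound held in aqueous media over pH 2–9 and in PBS and HEPES buffers, then monitored for degradation.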"}, "[5]": {"test": "Half life in CD-1 mouse at 3 mg/kg, iv", "type": "ADME, organism-based", "parameters": "dose 3 mg/kg, route intravenous", "details": "in vivo", "in_short": "(§3)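 Male CD1 mice, 6–8 weeks old. Dosed iv at 3 mg/kg or ip at 30 mg/kg as a solution in 5% DMSO/10% Solutol in water. Plasma sampled in triplicate at eight time points over 24 h.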"}, "Liver microsome [6]": {"tested_on": "Liver microsome", "test": "Metabolic stability in mouse liver microsomes measured over 1 hr in absence of NADPH"}, "Bacillus subtilis [7]": {"tested_on": "Bacillus subtilis", "test": "Antibacterial activity against Bacillus subtilis OKB105 assessed as effect on cellular density at 0.53 to 1.1 ug/mL after 28 hrs", "type": "functional, organism-based", "in_short": "as §1"}, "Escherichia coli [8]": {"tested_on": "Escherichia coli", "test": "Antibacterial activity against Escherichia coli K-12 assessed as growth inhibition at 0.8 to 100 ug/mL after 16 to 20 hrs by resazurin dye-based assay", "type": "functional, organism-based", "in_short": "as §2"}, "Liver microsome [9]": {"tested_on": "Liver microsome", "test": "Drug metabolism in human liver microsomes assessed as GSH adduct formation at 50 uM after 60 mins by LC-MS/MS analysis in presence of NADPH", "type": "ADME", "details": "1 h"}, "[10]": {"test": "Half life in CD-1 mouse at 30 mg/kg, ip", "type": "ADME, organism-based", "parameters": "dose 30 mg/kg, route intraperitoneal", "details": "in vivo", "in_short": "as §3"}, "Escherichia coli [11]": {"tested_on": "Escherichia coli", "test": "Antibacterial activity against wild type Escherichia coli BW25113 assessed as growth inhibition at 1.8 to 250 ug/mL after 16 to 20 hrs by broth dilution method in presence of AcrAB-TolC inhibitor phenylarginine-beta-napthamide", "type": "functional", "in_short": "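E. coli BW25113 (wild type) and JW0451 (ΔacrB) tested by broth dilution in cation-adjusted Mueller Hinton II, ~1×10^3 cfu, 16–20 h. Growth shown with resazurin. Checkerboard combination with the efflux inhibitor PAβN in the wild type.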"}, "Staphylococcus aureus [12]": {"tested_on": "Staphylococcus aureus", "test": "Antibacterial activity against Staphylococcus aureus BK2395 in Swiss Webster mouse septicemia model assessed as increase in survival at 30 mg/kg, ip administered 4 to 48 hrs measured 3 times daily for 14 days relative to vehicle-treated control", "type": "functional, organism-based", "parameters": "dose 30 mg/kg", "in_short": "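MRSA USA500 strain BK2395 used in a mouse sepsis model. Treated animals compared with vehicle, with vancomycin as a reference treatment; survival monitored.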"}, "[13]": {"target": "T1, L-aminoadipate-semialdehyde dehydrogenase-phosphopantetheinyl transferase (Homo sapiens) (UniProt Q9NRN7)", "T1 sequence (whole entry)": "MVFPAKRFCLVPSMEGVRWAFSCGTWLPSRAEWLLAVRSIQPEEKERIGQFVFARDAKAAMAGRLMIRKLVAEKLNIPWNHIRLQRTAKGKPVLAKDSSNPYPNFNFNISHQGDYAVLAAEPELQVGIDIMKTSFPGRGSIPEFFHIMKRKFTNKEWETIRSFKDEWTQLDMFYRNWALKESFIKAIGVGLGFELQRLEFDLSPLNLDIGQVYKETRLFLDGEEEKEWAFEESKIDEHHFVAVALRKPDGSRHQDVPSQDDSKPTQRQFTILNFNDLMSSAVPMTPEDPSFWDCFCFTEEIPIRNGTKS", "test": "Inhibition of human PPTase up to 125 uM by gel-based fluorescence assay"}, "Bacillus subtilis [14]": {"tested_on": "Bacillus subtilis", "test": "Antibacterial activity against Bacillus subtilis OKB105 assessed as inhibition of surfactin production after 28 hrs by LC-MS analysis", "type": "functional, organism-based", "in_short": "as §1"}, "[15]": {"test": "Inhibition of Bacillus subtilis AcpS-PPTase using rhodamine-CoA/BHQ-2-YbbR as substrate preincubated for 15 mins followed by substrate addition by HTS assay", "in_short": "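AcpS-PPTase at 100 nM final in 50 mM HEPES-Na pH 7.6, 10 mM MgCl2, 0.01% Nonidet P-40, 0.01% BSA; compound preincubated 15 min at room temperature, then rhodamine-CoA (5 μM final) and BHQ-2-YbbR (12.5 μM final) added. Fluorescence read (525 ex/598 em) at start and after 60 min; difference gives rate.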"}, "HepG2": {"tested_on": "HepG2", "test": "Cytotoxicity against human HepG2 cells assessed as cellular ATP content after 48 hrs by CellTiter-Glo assay", "type": "cell-based", "details": "HepG2, 48 h", "in_short": "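HepG2 cells exposed to compound; viability read as cellular ATP by luciferase-coupled CellTiter-Glo.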"}, "Candida albicans": {"tested_on": "Candida albicans", "test": "Antifungal activity against fluconazole-sensitive Candida albicans ATCC 90028 assessed as growth inhibition at 0.8 to 100 ug/mL after 48 hrs by resazurin dye-based assay", "type": "functional, organism-based", "in_short": "as §2"}}, "note": "Active and inactive are the calls of the source. The rule behind the calls is not given here.", "data": [{"smiles": "COc1ccnc(NC(=S)N2CCN(c3ncc(C(F)(F)F)cc3Cl)CC2)c1", "values": [{"measurement": "IC50", "setting": "[1]", "result": 290, "unit": "nM"}, {"measurement": "Activity", "setting": "Bacillus subtilis [2]", "result": "inactive"}, {"measurement": "MIC", "setting": "Staphylococcus aureus [3]", "result": "> 57", "unit": "µM"}, {"measurement": "growth inhibition (GI)", "setting": "Pseudomonas aeruginosa", "result": "inactive"}, {"measurement": "Stability", "setting": "[4]", "result": "Stable"}, {"measurement": "half-life", "setting": "[5]", "result": 144, "unit": "min"}, {"measurement": "Stability", "setting": "Liver microsome [6]", "result": "Stable"}, {"measurement": "Activity", "setting": "Bacillus subtilis [7]", "result": "inactive"}, {"measurement": "growth inhibition (GI)", "setting": "Escherichia coli [8]", "result": "inactive"}, {"measurement": "Drug metabolism", "setting": "Liver microsome [9]", "result": "Not Active"}, {"measurement": "half-life", "setting": "[10]", "result": 120, "unit": "min"}, {"measurement": "growth inhibition (GI)", "setting": "Escherichia coli [11]", "result": "Active"}, {"measurement": "Activity", "setting": "Staphylococcus aureus [12]", "result": "inactive"}, {"measurement": "inhibition", "setting": "[13]", "result": "inactive"}, {"measurement": "inhibition", "setting": "Bacillus subtilis [14]", "result": "Dose-dependent effect"}, {"measurement": "IC50", "setting": "[15]", "result": 8.1, "unit": "µM"}, {"measurement": "IC50", "setting": "HepG2", "result": "≥ 114", "unit": "µM"}, {"measurement": "growth inhibition (GI)", "setting": "Candida albicans", "result": "inactive"}]}]}
